# Jurkat viability: reduces viability or proliferation of Jurkat cells | Jurkat E6.1 viability, ATP luminescence, 48 h | 1.2% of 56,000 active | inhibition, % at 4 µM | AID 463;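 active means inhibition above the mean inhibition of all tested compounds plus 3 SD, cut at about 28% in these data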
# HEK293 NFkB inh: inhibitors of the PMA/ionomycin-induced NF-kB reporter in HEK293 cells; HEK-293 NF-kB luciferase reporter, luminescence; 0.21% of 62,000 active; inhibition, % at 3 µM;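 active means inhibition above the mean of all tested compounds plus 3 SD, cut at about 40% in these data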;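 further: 0% = stimulated DMSO wells and 100% = 10 µM reference inhibitor 5653914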
#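 System: NF-kB luciferase reporter HEK-293 cells | Replication: Single test | Control set: DMSO vs reference inhibitor | Evaluation: % inhibition | Schedule: 1 h pretreatment, 16 h stimulation, 37 °C | Probe or stimulus: PMA with ionomycin | Compound dosing: One dose, 3 µM | Detection: Luciferase luminescence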
# MT1-MMP txn act: MT1-MMP promoter transcription activation. HT1080 MT1-MMP promoter luciferase reporter, luminescence, overnight; active compounds read high. activation factor at 10 µM. 0.16% of 86,000 active;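 active means activation factor of at least 2 for MT1-MMP transcription at 10 µM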
# SF1 activator: activates the human nuclear receptor SF-1; Q13285; AID 522; 1.9% of 65,000 active; CHO-K1 Gal4-SF-1 LBD luciferase reporter; % increase over DMSO SF-1-specific signal; activation, % at 10 µM;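 active means activation above the mean activation of all tested compounds plus 3 SD, cut at about 50% in these data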
#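 Assay system: CHO-K1 cells co-transfected with Gal4 DBD–human SF-1 LBD, 5xGal4 luciferase reporter / Input: 4,000 cells per well / Incubation: 20 h compound exposure at 37 °C after 1 h cell settling / Detection: SteadyLite luciferase luminescence / Control set: DMSO negative control and −SF1 background wells / Replication: one test per compound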
# RORa activator: activates the human nuclear receptor RORA | 1.5% of 65,000 active | activation, % at 10 µM | P35398 | CHO-K1 Gal4-RORA LBD luciferase reporter, luminescence; percent increase over mock-subtracted basal signal;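 active means activation above the mean of all tested compounds plus 3 SD, cut at about 49% in these data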;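 further: 0% = DMSO-treated RORA cells and 100% = added signal equal to DMSO minus mock-transfected cells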
# Target sequence (P35398 whole entry, looked up, the tested form may be a part): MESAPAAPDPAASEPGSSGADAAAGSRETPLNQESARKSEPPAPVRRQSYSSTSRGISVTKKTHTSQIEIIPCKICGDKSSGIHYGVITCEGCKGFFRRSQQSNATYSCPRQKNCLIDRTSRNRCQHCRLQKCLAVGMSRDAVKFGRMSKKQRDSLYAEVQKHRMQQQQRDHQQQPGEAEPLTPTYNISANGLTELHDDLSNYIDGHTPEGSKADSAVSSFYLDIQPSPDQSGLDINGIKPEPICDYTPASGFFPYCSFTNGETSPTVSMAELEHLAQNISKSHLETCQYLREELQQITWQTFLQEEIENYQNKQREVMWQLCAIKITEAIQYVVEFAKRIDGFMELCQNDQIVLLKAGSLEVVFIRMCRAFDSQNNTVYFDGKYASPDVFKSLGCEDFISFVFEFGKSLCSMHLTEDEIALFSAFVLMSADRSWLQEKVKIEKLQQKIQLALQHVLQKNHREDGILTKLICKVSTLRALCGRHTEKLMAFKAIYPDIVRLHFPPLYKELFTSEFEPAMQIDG
# * hit, by the source's call; . = no result given. Compounds with a hit are over-represented: about 2.9% of the library has one in this group of screens.
SMILES,Jurkat viability,HEK293 NFkB inh,MT1-MMP txn act,SF1 activator,RORa activator
CC1N(C)c2cc(NC(=O)c3ccco3)ccc2C1(C)C (stereo not drawn),10,-40,1.4,71*,33
CC(=O)C(Sc1nc(-c2ccco2)nc2c1c(=O)n(C)c(=O)n2C)C(=O)N(C)C (stereo not drawn),-6,15,1.3,-8,-14
Cc1ccnc(NC(=O)CCCOc2cc(=O)n(C)c3ccccc23)c1,89*,7,1.1,-59,-57
CCN(CC)C(NC(=O)c1ccccc1)C(=O)c1ccccc1 (stereo not drawn),1,19,1.6,11,-4
CCc1ccc2nc(NC(=O)c3cc(C)on3)sc2c1,82*,-4,1.3,117*,69*
Cc1ccc(N2C(=O)c3ccccc3C2Nc2cccnc2)nc1 (stereo not drawn),-2,4,1.1,12,-3
COc1ccccc1-n1cnc(N)c1C(C)=O,-4,15,1.1,11,-2
O=C(CN1CCOCC1)Nc1ccc(-c2nc3ccccc3[nH]2)cc1,-4,-9,.,52*,38
Cc1ccc(OCc2ccc(C(=O)N3CCOCC3)cc2)cc1C,9,-13,1.4,46,52*
CC(C)c1nnc(NC(=O)c2cccs2)s1,-12,-41,1.3,104*,76*
CCCc1c(C)c2ccc(OCC(C)=O)cc2oc1=O,4,1,1.5,21,11
CN(C)c1ccc(Nc2nc(-c3cccnc3)cs2)cc1,0,-30,2*,14,10
Nc1ccccc1NC1=CC(=O)CC(c2ccco2)C1 (stereo not drawn),10,6,1.1,5,21
CCOC(=O)c1cnc(SC2CCc3ccccc3C2=O)nc1N (stereo not drawn),-6,11,1.5,18,41
Cc1c(/C=C/C(=O)c2ccc(Cl)s2)cnn1C,.,.,2.4*,.,.
N/C(=N\O)c1ccc(NC(=O)c2cccs2)cc1,4,-20,1.5,52*,36
Cc1ccc(C(C)C)cc1OCCOCCN1CCCC1,.,.,1,.,.
Cc1cc(Nc2ccccc2C(=O)O)nc2nc3ccccc3c(=O)n12,2,16,1.4,-6,-1
O=C(CCc1ccccc1)Nc1nnc(-c2cccs2)o1,12,2,1.1,6,15
COC(=O)N1CC=CC1(C)C(=O)O (stereo not drawn),.,.,1,.,.
Cc1sc2nc(SCC(=O)NCCOCCO)n(C)c(=O)c2c1C,3,9,1.1,17,-14
COc1cccc(C2=CC(c3cc(OC)ccc3OC)n3nnnc3N2)c1 (stereo not drawn),90*,10,1.1,-3,20
Cc1nn(-c2nc3ccccc3s2)c(N)c1-c1ccccc1,8,-45,0.7,60*,43
CCOC(=O)C1=C(COc2ccccc2)NC(=O)NC1c1ccc(C#N)cc1 (stereo not drawn),.,.,1.1,.,.
O=c1sc(Nc2ccccc2)nc2ccsc12,.,-8,.,56*,70*
SMILES,Jurkat viability,HEK293 NFkB inh,MT1-MMP txn act,SF1 activator,RORa activator
O=C1N/C(=C\c2ccccc2)c2ccccc21,81*,19,1.3,63*,51*
CC(=Nc1cccc(O)c1)c1sc2ccccc2c1O,.,.,1.8,94*,17
COc1ccc(C(=O)Nc2ccc3c(c2)nc2n3CCSC2)cc1,9,2,1.3,57*,26
Cc1ccc(C(=O)c2coc3ccc(O)c(Cl)c23)cc1,.,.,1.7,.,.
COc1ccc(-c2cc(-c3cc(F)ccc3O)[nH]n2)cc1OC,5,-7,2.3*,36,4
CCOC(=O)C1CCN(CC(=O)Nc2c(C(=O)OC)[nH]c3ccccc23)CC1,10,1,1.2,-10,15
CCN(CC)CCN1C(=O)C(=O)/C(=C(/O)c2cnn(-c3ccccc3)c2C)C1c1ccc(C)o1 (stereo not drawn),.,.,1.5,.,.
O=C(c1ccc(S(=O)(=O)Nc2ccc(F)cc2)cc1)N1CCN(C(=O)c2ccco2)CC1,.,.,1.1,.,.
CC(C)N(C(=O)CSc1nnc(NC(=O)c2cccs2)s1)C(C)C,.,.,1.2,.,.
Cc1[nH]c2ccc(-c3nnc(SCC(=O)NCc4ccco4)n3Cc3ccccc3)cc2c1C,.,18,0.9,-1,-5
CCCC(=O)Nc1nc2ccc(OCC)cc2s1,-5,-33,1.5,50*,49*
Cc1cccc(-n2ncc3c(N4CC(C)CC(C)C4)ncnc32)c1 (stereo not drawn),3,-20,1.2,51*,47
Cc1cnc(C(=O)Nc2nnc(C(C)C)s2)cn1,0,-26,1.6,68*,33
COc1ccc(-c2cc(-c3cc(OC)ccc3O)[nH]n2)cc1,.,.,1.9,.,.
CCOc1ccc(NC(=O)c2ccccc2CO)cc1,-1,-15,1.6,71*,51*
CC1CCCN(S(=O)(=O)c2ccc(C(=O)Nc3nnc(-c4ccccc4Cl)o3)cc2)C1 (stereo not drawn),2,3,0.9,-2,2
COC(=O)c1cc(C(=O)OC)cc(S(=O)(=O)Nc2ccc(Cl)c(N)c2)c1,-6,11,1,-3,-12
O=C1N=C(N2CCOCC2)S/C1=C1\C(=O)N(Cc2ccccc2)c2ccccc21,-4,-5,1.4,30,42
Cc1ccc(-c2cc3nc(C)cc(NCc4ccco4)n3n2)cc1,2,-23,1.5,51*,59*
Fc1cccc(Cl)c1Cn1nnc(-c2ccc3c(c2)OCO3)n1,-2,-27,1.2,70*,56*
O=C(Nc1nnc(-c2cccs2)o1)c1cccc(C(F)(F)F)c1,64*,0,1.1,4,-1
COc1ccc(NC(=O)NCCN2C(=O)C3C4C=CC(C4)C3C2=O)cc1 (stereo not drawn),-7,9,1.5,30,66*
CCOC(=O)N1CCN(c2ccc(C(=O)c3ccccc3)cc2F)CC1,6,1,1.4,36,58*
CC(C)OC1=C(OC(C)C)C(O)(C#CCN(C(=O)/C=C/c2ccccc2)C(C)(C)C)C1=O (stereo not drawn),.,.,1.1,.,.
C=COC(=O)CSc1nc(-c2cccs2)ccc1C#N,.,.,1.4,69*,40
CCOc1ccc(NC(=O)c2ccccc2O)cc1,7,-22,0.9,-6,-8
c1ccc2c(c1)NC1(CCCC1)n1c-2nc2ccccc21,-2,-12,1.7,59*,40
O=C(Oc1cccc(NC(=O)c2ccco2)c1)c1cccc(S(=O)(=O)N2CCCCC2)c1,.,.,1.4,.,.

# Assay outcomes from PubChem BioAssay.
